Measurements taken from ChEMBL document CHEMBL3797175, “Discovery of 6-(difluoro(6-(4-fluorophenyl)-[1,2,4]triazolo[4,3-b][1,2,4]triazin-3-yl)methyl)quinoline as a highly potent and selective c-Met inhibitor” (Eur J Med Chem, 2016).
Active and inactive are the calls of the source. The calls are words filed in the database; no cut-off is given here.

How the values were obtained:
[1] = Selectivity ratio of IC50 for human SPCA1 cells to IC50 for mouse BAF3 cells expressing TPR-MET; assay type: ADME, cell-based; settings: SPCA1 cells versus BAF3 cells expressing TPR-MET
[2] = Antiproliferative activity against human U87MG cells after 72 hrs by SRB or MTT assay; assay type: functional, cell-based, U-87MG ATCC; settings: U-87 MG
Procedure, shortened: (§1)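 Cells seeded, exposed next day to a range of concentrations for 72 h. Growth read by sulforhodamine B or MTT. IC50 from four-parameter concentration-response fit. Each concentration tested at least in triplicate, with at least 2 experiments.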

[3] = biological target: T1, Hepatocyte growth factor receptor (Homo sapiens, UniProt P08581); assay: Inhibition of c-Met phosphorylation at Tyrosine 1234 in human MKN45 cells at 10 nM after 1 hr by Western blot analysis; assay type: cell-based; settings: MKN-45
Procedure, shortened: (§2)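 EBC-1 or MKN45 cells treated with compound 1 h at 37 °C without HGF, then lysed in 1× SDS sample buffer. Lysates run on 10% SDS-PAGE and transferred to nitrocellulose. Probed with antibodies to c-Met, phospho-c-Met, phospho-ERK1/2, phospho-AKT, AKT and GAPDH, then HRP secondary. ECL detection.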

[4] = biological target: Tyrosine-protein kinase receptor UFO (Homo sapiens) (UniProt P30530); settings: 1000 nM
[5] = biological target: T1, Hepatocyte growth factor receptor; assay: Inhibition of c-Met phosphorylation at Tyrosine 1235 in human MKN45 cells at 10 nM after 1 hr by Western blot analysis; assay type: cell-based; settings: MKN-45; procedure, shortened: as §2
[6] = biological target: Hepatocyte growth factor receptor (Canis lupus familiaris) (UniProt Q75ZY9); assay: Inhibition of c-Met in MDCK cells assessed as inhibition of HGF-induced branching morphogenesis at 0.4 to 10 nM after 5 days by microscopic analysis; assay type: cell-based
Procedure, shortened: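 MDCK cells (2×10^4/mL) mixed 1:1 with collagen I and gelled 60 min at 37 °C. HGF (100 ng/mL) added with or without compound at various concentrations in growth medium. Medium renewed every 2 d; branching imaged by microscopy after 5 d. Three independent experiments.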

[7] = Selectivity ratio of IC50 for human SNU1 cells to IC50 for mouse BAF3 cells expressing TPR-MET; assay type: ADME, cell-based
[8] = Selectivity ratio of IC50 for human NCI-H3122 cells to IC50 for human MKN45 cells; assay type: ADME, cell-based; settings: mkn-45
Procedure, shortened: (§3)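 Both IC50s in each ratio come from one proliferation assay. Cells were seeded and exposed the next day to a range of concentrations for 72 h, then read by SRB or MTT. IC50s were fitted by four-parameter concentration–response, with each concentration at least in triplicate and at least 2 experiments. BaF3/TPR-Met is murine pre-B BaF3 transfected with TPR-MET and puromycin-selected.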

[9] = biological target: Tyrosine-protein kinase ABL1 (Homo sapiens) (UniProt P00519); assay: Inhibition of recombinant ABL (unknown origin) using poly (Glu, Tyr) 4:1 as substrate at 1000 nM incubated for 60 mins by ELISA relative to control
Procedure, shortened: (§4)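 Recombinant tyrosine kinases assayed on wells precoated with poly(Glu,Tyr)4:1 (20 µg/mL). ATP 10 µmol/L in HEPES pH 7.4 buffer with MgCl2, MnCl2, Na3VO4 and DTT; compound in 1% DMSO, 1% DMSO as control. Reaction 60 min at 37 °C. Phosphotyrosine detected with PY99 and HRP anti-mouse, o-phenylenediamine, A490. Inhibition % relative to control; two experiments.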

[10] = biological target: ALK tyrosine kinase receptor (Homo sapiens) (UniProt Q9UM73); assay: Inhibition of recombinant ALK (unknown origin) using poly (Glu, Tyr) 4:1 as substrate at 1000 nM incubated for 60 mins by ELISA relative to control; procedure, shortened: as §4
[11] = Selectivity ratio of IC50 for human HCT116 cells to IC50 for human EBC1 cells; assay type: ADME, cell-based; settings: hct-116; procedure, shortened: as §3
[12] = Selectivity ratio of IC50 for human SPCA1 cells to IC50 for human EBC1 cells; assay type: ADME, cell-based; settings: SPCA1 cells versus EBC1 cells
[13] = Antitumor activity against human MKN45 cells xenografted in athymic nude mouse assessed as tumor growth inhibition at 12.5 mg/kg, po bid for 21 days measured twice a week during compound dosing relative to control; assay type: functional; settings: MKN-45, po, 504 h, read-out: TGI
Procedure, shortened: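 Nude mice bearing s.c. tumours. Cells were first grown s.c. to 700–800 mm³, then 1.5 mm³ fragments were transplanted s.c. into the right flank. Mice were randomised at 100–200 mm³ (n=6 treated, n=12 vehicle) and dosed orally twice daily for 21 days. Caliper measurement twice weekly; TV = length×width²/2. TGI taken on the final day versus vehicle; Student's t test.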

[14] = Selectivity ratio of IC50 for human AGS cells to IC50 for human EBC1 cells; assay type: ADME, cell-based; procedure, shortened: as §3
[15] = biological target: Platelet-derived growth factor receptor alpha (Homo sapiens) (UniProt P16234); assay: Inhibition of recombinant PDGFRalpha (unknown origin) using poly (Glu, Tyr) 4:1 as substrate at 1000 nM incubated for 60 mins by ELISA relative to control; procedure, shortened: as §4
[16] = Selectivity ratio of IC50 for human NCI-HCC827 cells to IC50 for human MKN45 cells; assay type: ADME, cell-based; settings: mkn-45; procedure, shortened: as §3
[17] = Selectivity ratio of IC50 for human NCI-H596 cells to IC50 for human EBC1 cells; assay type: ADME, cell-based; procedure, shortened: as §3
[18] = Antiproliferative activity against human SGC7901 cells after 72 hrs by SRB or MTT assay; assay type: functional, cell-based; settings: SGC-7901, 72 h; procedure, shortened: as §1
[19] = biological target: T1, Hepatocyte growth factor receptor; assay: Inhibition of c-Met in human MKN45 cells assessed as reduction in ERK phosphorylation at Threonine 202 at 10 nM after 1 hr by Western blot analysis; assay type: cell-based; settings: MKN-45; procedure, shortened: as §2
[20] = Selectivity ratio of IC50 for human SPCA4 cells to IC50 for human EBC1 cells; assay type: ADME, cell-based; settings: spc-a4
[21] = Selectivity ratio of IC50 for human Bel7404 cells to IC50 for human MKN45 cells; assay type: ADME, cell-based; procedure, shortened: as §3
[22] = Selectivity ratio of IC50 for human NCI-H358 cells to IC50 for mouse BAF3 cells expressing TPR-MET; assay type: ADME, cell-based; procedure, shortened: as §3
[23] = Selectivity ratio of IC50 for human NCI-H226 cells to IC50 for human EBC1 cells; assay type: ADME, cell-based; procedure, shortened: as §3
[24] = Selectivity ratio of IC50 for human Calu3 cells to IC50 for human MKN45 cells; assay type: ADME, cell-based; settings: mkn-45; procedure, shortened: as §3
[25] = biological target: T1, Hepatocyte growth factor receptor; assay: Inhibition of c-Met in human NCI-H441 cells assessed as inhibition of HGF-induced cell migration after 24 hrs by crystal violet staining based microscopic analysis
Procedure, shortened: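 NCI-H441 cells, 1.5×10^5 in serum-free medium, placed in upper Transwell chamber (8 µm pores; Matrigel-coated for invasion). Lower chamber serum-free medium ± HGF 100 ng/mL, with compound. After 24 h at 37 °C, non-migrated cells removed. Traversed cells stained with 0.1% crystal violet 15 min and imaged in 5 fields per filter. Three independent experiments.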

[26] = Selectivity ratio of IC50 for human 786-0 cells to IC50 for mouse BAF3 cells expressing TPR-MET; assay type: ADME, cell-based; procedure, shortened: as §3

T1 sequence (P08581 whole entry): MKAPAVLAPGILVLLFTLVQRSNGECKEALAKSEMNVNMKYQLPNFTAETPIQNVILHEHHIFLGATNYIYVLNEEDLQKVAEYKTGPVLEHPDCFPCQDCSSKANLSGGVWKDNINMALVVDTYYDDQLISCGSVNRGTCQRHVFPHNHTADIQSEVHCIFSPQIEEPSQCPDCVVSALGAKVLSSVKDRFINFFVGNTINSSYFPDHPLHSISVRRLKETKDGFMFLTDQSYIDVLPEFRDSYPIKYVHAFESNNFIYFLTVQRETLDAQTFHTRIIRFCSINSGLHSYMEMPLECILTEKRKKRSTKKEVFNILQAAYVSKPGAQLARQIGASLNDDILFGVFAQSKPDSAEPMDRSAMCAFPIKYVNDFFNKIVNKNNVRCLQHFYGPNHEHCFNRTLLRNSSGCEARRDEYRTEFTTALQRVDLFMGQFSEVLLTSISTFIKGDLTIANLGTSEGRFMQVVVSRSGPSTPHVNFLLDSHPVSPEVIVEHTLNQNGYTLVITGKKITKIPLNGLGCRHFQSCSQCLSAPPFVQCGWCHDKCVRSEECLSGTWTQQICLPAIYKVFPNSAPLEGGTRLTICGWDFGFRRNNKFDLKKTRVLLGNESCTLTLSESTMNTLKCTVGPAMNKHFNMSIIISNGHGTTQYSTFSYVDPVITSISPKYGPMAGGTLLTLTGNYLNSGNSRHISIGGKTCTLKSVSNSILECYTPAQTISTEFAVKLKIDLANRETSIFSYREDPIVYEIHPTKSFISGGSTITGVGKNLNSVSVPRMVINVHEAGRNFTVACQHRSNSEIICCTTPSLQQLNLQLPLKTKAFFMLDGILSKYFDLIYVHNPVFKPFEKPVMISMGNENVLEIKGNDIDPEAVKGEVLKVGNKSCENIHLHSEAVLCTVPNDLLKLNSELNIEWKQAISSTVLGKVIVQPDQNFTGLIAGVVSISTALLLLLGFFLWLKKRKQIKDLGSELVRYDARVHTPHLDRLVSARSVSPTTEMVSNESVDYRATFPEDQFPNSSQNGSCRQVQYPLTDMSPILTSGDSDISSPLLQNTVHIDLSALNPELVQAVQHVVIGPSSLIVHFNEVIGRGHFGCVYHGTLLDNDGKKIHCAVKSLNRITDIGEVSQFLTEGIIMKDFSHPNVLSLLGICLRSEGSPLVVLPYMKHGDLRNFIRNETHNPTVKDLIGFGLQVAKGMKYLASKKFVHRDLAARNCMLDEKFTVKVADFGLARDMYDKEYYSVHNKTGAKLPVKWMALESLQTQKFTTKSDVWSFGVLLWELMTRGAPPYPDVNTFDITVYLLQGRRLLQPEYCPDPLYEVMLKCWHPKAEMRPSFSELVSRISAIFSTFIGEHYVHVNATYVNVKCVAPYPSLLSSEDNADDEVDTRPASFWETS
Chain of Tyrosine-protein kinase ABL1 (Homo sapiens) (P00519 whole entry): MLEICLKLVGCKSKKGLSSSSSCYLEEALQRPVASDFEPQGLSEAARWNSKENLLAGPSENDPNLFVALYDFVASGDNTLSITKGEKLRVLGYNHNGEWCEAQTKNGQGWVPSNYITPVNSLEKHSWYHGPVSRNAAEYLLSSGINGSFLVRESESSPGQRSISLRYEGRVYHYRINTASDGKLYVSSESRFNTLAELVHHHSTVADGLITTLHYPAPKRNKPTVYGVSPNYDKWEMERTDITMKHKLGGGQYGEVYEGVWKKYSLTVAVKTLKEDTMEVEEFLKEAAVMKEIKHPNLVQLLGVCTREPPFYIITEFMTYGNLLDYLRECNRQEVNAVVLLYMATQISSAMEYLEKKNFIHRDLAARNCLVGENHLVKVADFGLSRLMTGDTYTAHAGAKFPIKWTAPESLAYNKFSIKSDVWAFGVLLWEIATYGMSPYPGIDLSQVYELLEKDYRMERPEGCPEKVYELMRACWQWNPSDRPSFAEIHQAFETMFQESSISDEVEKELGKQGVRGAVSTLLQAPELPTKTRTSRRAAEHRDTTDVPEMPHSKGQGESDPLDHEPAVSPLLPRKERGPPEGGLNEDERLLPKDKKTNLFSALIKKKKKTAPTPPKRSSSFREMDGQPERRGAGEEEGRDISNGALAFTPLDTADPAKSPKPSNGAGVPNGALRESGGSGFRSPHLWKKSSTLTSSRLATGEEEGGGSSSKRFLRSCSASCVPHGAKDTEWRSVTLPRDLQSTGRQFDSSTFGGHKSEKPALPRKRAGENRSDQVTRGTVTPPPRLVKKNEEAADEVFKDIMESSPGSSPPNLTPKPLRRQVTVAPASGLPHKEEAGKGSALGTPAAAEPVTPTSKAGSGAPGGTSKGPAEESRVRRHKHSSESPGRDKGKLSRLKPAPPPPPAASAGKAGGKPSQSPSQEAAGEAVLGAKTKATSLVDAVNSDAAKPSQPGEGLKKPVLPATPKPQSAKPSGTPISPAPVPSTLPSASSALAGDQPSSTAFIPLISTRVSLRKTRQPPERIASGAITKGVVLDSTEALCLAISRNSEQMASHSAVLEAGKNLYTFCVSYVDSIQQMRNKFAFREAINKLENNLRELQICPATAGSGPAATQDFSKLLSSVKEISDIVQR
Chain of ALK tyrosine kinase receptor (Homo sapiens) (Q9UM73 19-1620 limits assumed): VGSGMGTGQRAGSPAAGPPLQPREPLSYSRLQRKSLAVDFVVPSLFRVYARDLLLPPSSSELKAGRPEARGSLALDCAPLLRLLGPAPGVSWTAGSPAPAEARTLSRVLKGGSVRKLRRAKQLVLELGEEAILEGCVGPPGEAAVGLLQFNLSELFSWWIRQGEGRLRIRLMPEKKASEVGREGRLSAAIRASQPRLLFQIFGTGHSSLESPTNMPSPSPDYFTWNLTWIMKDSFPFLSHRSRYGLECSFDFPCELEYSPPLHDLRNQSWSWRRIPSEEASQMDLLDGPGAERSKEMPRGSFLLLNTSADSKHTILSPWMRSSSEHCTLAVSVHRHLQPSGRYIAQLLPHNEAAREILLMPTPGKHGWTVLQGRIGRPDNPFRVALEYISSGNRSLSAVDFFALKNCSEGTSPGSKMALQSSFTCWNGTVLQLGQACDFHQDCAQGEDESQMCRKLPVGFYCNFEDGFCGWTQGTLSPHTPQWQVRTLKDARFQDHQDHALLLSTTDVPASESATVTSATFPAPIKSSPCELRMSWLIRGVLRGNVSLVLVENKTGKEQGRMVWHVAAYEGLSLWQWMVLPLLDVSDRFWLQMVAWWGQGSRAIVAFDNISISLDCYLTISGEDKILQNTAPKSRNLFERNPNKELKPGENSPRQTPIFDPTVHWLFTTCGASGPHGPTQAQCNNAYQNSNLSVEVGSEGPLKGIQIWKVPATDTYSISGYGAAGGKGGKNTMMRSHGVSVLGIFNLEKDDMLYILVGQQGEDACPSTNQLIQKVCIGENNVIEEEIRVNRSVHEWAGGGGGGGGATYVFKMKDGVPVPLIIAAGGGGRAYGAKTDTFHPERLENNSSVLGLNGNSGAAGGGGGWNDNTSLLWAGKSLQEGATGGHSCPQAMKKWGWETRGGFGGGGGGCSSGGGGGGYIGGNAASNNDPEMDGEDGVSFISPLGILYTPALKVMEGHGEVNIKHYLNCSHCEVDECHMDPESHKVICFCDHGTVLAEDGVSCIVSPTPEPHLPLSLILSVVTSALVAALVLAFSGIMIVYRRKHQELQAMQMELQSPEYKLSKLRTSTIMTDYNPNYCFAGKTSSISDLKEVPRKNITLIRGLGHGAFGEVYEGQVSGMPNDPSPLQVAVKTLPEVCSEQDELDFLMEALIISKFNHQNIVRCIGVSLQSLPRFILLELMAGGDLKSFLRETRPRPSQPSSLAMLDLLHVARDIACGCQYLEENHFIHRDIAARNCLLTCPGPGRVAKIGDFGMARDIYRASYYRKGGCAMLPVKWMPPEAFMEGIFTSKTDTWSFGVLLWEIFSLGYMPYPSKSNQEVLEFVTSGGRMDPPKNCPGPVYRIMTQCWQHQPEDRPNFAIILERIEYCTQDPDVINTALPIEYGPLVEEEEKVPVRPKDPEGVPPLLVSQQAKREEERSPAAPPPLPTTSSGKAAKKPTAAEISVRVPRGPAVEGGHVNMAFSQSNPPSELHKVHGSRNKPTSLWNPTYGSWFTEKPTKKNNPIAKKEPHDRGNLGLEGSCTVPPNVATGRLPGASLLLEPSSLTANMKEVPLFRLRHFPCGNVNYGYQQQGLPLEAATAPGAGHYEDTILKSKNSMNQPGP
Chain of Tyrosine-protein kinase receptor UFO (Homo sapiens) (P30530 whole entry): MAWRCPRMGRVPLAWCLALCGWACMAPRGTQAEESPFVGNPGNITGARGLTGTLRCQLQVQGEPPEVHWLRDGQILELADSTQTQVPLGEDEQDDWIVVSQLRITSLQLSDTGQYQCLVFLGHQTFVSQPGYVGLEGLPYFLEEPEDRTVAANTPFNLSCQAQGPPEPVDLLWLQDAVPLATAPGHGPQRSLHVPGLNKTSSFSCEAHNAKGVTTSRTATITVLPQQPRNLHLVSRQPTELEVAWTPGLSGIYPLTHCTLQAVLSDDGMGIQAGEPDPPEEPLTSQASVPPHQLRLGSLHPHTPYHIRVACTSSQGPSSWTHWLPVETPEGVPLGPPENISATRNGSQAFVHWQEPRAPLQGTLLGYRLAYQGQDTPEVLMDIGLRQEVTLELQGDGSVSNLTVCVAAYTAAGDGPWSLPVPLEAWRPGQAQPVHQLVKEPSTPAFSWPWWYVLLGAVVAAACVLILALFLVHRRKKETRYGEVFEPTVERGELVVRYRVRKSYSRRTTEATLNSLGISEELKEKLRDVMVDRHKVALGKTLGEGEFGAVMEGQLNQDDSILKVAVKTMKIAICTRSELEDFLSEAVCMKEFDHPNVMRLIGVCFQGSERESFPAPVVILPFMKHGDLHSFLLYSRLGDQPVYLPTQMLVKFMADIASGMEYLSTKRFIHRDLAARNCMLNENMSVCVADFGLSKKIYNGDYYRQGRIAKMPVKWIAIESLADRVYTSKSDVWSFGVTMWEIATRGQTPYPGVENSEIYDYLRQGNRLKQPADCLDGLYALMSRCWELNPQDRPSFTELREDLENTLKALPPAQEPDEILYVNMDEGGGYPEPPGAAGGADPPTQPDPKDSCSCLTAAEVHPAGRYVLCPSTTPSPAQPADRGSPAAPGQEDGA

For `Fc1ccc(-c2cnc3nnc(C(F)(F)c4ccc5ncccc5c4)n3n2)cc1`, the selectivity ratio [1] was over 10000, the IC50 [2] was over 10 µM and the inhibition [3] was “Active”. The inhibition [4] was 36%, the inhibition [5] was “Active” and the inhibition [6] was “Active”. The “Ratio IC50” value [7] was 10000, the “Ratio IC50” value [8] was 10000 and the inhibition [9] was 14.9%. For the same compound, the inhibition [10] was 2.1%, the “Ratio IC50” value [11] was 10000 and the selectivity ratio [12] was over 10000. For the same compound, the inhibition in vivo at 12.5 mg/kg [13] was 80.1%, the “Ratio IC50” value [14] was 10000 and the inhibition [15] was 31.4%. For the same compound, the “Ratio IC50” value [16] was 10000, the “Ratio IC50” value [17] was 10000 and the IC50 [18] was over 10 µM. The inhibition [19] was “Active”, the Ratio IC50 [20] was over 10000 and the “Ratio IC50” value [21] was 10000. For the same compound, the “Ratio IC50” value [22] was 10000, the Ratio IC50 [23] was over 10000 and the Ratio IC50 [24] was over 10000. For the same compound, the inhibition [25] was “Dose-dependent effect” and the “Ratio IC50” value [26] was 10000.
